In general, Ki refers to a measure of affinity in units of concentration, obtained from inhibition or displacement. The term IC50 denotes the concentration needed to halve the response being measured.

Each structure is given as a SMILES string. Active and inactive are the calls of the source. No cut-off for these calls is given here.

Ten compounds from ChEMBL document CHEMBL4138091, “Quinazoline based α1-adrenoreceptor antagonists with potent antiproliferative activity in human prostate cancer cell lines” (Eur J Med Chem, 2017) can be followed below.

In test [1] the target is T1, Alpha-1D adrenergic receptor (Homo sapiens, UniProt P25100).
T1 sequence (P25100 whole entry): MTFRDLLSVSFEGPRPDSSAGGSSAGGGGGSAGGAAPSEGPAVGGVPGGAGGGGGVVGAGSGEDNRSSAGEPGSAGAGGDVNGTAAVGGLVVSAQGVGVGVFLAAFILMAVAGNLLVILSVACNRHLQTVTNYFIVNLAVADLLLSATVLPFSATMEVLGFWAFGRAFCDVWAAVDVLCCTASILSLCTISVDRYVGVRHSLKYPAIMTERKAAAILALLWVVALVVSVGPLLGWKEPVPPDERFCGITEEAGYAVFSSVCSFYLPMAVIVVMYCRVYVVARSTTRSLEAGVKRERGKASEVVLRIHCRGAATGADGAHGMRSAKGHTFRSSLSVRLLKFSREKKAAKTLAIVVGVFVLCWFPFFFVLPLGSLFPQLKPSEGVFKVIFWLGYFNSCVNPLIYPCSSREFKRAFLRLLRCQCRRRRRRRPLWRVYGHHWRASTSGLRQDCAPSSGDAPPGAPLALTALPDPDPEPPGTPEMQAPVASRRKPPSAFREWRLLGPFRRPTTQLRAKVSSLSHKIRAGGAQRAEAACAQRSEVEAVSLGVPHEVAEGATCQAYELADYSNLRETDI
Nature of the test: Displacement of [3H]prazosin from human alpha1D adrenoceptor expressed in CHO cell membranes after 30 mins.

Test [2] deals with LNCaP. The test can be described thus: Induction of necrosis in human LNCAP cells assessed as loss of plasma membrane integrity at 1 to 10 uM after 24 hrs by trypan blue staining-based Neubauer hemocytometric method. The class given is functional, cell-based. A digest of the protocol:
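LNCaP cells seeded at 1 × 10⁶ cells/well, treated 1–10 µM for 24 h at 37 °C, 5% CO₂; scraped into PBS, mixed 1:1 with 0.5% trypan blue, counted on a Neubauer hemocytometer; percentage of stained cells from at least 3 separate counts.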

Test [3] deals with DU-145. Nature of the test: Antiproliferative activity against human DU145 cells at 0.1 to 50 uM after 120 hrs by MTT assay. The class given is functional, cell-based. In outline: (§1)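 DU-145, PC-3 and LNCaP cells grown in RPMI with 10% fetal calf serum, 37 °C, 5% CO₂; seeded at 5 × 10³ cells/well, exposed to 0.1–50 µM for 120 h. After PBS wash, MTT (5 mg/mL) in PBS 4 h, formazan dissolved in isopropanol, read at 570 nm. Viability as % of untreated; IC50 from at least three independent dose-response curves.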
In general terms: Tetrazolium assays rely on reduction of a dye to a coloured formazan, in cell work by metabolically active cells.

Test [4] relates to LNCaP. The test can be described thus: Antioxidant activity in human LNCAP cells assessed as inhibition of t-BuOOH-induced ROS level at 1 to 10 uM after 30 mins by DCFH-DA dye-based spectrofluorometric analysis relative to control. Format: functional.
Test [5] concerns the target T2, Alpha-1A adrenergic receptor (Homo sapiens, UniProt P35348).
T2 sequence (P35348 whole entry): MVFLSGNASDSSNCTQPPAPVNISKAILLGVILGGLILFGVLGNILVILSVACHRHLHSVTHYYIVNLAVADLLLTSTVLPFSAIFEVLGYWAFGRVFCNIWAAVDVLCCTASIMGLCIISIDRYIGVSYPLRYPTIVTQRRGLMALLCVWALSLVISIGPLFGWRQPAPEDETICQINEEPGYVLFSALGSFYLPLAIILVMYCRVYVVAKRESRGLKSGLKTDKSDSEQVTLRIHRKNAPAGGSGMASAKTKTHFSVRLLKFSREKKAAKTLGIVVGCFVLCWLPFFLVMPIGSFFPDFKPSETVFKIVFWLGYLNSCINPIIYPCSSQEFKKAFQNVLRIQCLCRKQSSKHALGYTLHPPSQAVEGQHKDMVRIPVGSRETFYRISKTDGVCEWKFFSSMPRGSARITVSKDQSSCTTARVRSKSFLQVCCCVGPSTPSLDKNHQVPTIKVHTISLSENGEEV
The test can be described thus: Displacement of [3H]prazosin from human alpha1A adrenoceptor expressed in CHO cell membranes after 30 mins. A general note: In a radioligand displacement assay an active substance lowers the binding of a labelled ligand.

Test [6] has as its system LNCaP. The test can be described thus: Antiproliferative activity against human LNCAP cells at 0.1 to 50 uM after 120 hrs by MTT assay. The class given is functional, cell-based. A digest of the protocol: as §1
The subject of test [7] is LNCaP. The test can be described thus: Induction of apoptosis in human LNCAP cells assessed as increase in DNA fragmentation at 1 to 10 uM after 24 hrs by spectrophotometer relative to control. The class given is functional. A digest of the protocol:
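LNCaP cells seeded at 1 × 10³ cells/well, treated 1–10 µM for 24 h at 37 °C, 5% CO₂; lysed 30 min, centrifuged, supernatant ELISA with biotin anti-histone and peroxidase anti-DNA antibodies on streptavidin plate, ABTS 20 min, read 405 nm. Fold increase = treated/untreated absorbance; mean ± SD, three independent experiments.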

Test [8] has as its system PC-3. Nature of the test: Antiproliferative activity against human PC3 cells at 0.1 to 50 uM after 120 hrs by MTT assay. Format: functional, cell-based. A digest of the protocol:
as §1

For test [9], the system named is Panel NCI-60 (60 carcinoma cell lines). Nature of the test: Antiproliferative activity against human NCI60 cells at 10 uM after 48 hrs by SRB assay. Format: functional, cell-based. In outline:
(§2)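 NCI one-dose screen at 10 µM across 60 human tumour lines, 48 h exposure; growth given relative to no-drug control and to time-zero cell number, so 0–100 means inhibition and below 0 lethality; 100 means no inhibition.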
On the technique in general: In SRB staining, fixed cells bind dye roughly in proportion to their protein.

For test [10], the system named is LNCaP. The test can be described thus: Prooxidant activity in human LNCAP cells assessed as increase in depletion of intercellular GSH level at 1 to 10 uM after 24 hrs by MCB dye-based spectrofluorometric analysis. The class given is functional, cell-based. In outline: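 LNCaP cells seeded at 2 × 10⁴ cells/well, treated 1–10 µM for 24 h at 37 °C, 5% CO₂; washed, 50 µM monochlorobimane in PBS 30 min at 37 °C, fluorescence read at excitation 360 nm, emission 465 nm; arbitrary fluorescence units; mean ± SD, three independent experiments.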

The target of test [11] is T3, Alpha-1B adrenergic receptor (Homo sapiens, UniProt P35368).
T3 sequence (P35368 whole entry): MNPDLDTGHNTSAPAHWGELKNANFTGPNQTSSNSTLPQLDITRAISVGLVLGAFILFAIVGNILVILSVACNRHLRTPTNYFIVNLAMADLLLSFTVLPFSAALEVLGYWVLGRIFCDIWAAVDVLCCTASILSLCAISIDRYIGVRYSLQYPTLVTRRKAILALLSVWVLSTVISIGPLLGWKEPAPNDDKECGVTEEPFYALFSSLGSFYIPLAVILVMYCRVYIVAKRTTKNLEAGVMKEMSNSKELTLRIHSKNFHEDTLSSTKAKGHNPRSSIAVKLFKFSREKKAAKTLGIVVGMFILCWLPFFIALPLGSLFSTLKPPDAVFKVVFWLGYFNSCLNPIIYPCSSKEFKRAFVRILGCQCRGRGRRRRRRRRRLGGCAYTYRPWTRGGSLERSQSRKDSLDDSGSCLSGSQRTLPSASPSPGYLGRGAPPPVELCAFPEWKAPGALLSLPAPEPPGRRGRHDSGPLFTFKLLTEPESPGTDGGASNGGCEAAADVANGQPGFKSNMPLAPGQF
The test can be described thus: Displacement of [3H]prazosin from human alpha1B adrenoceptor expressed in CHO cell membranes after 30 mins.

In test [12] the test system is LNCaP. The test can be described thus: Induction of apoptosis in human LNCAP cells assessed as increase in DNA fragmentation at 10 uM after 24 hrs by spectrophotometer relative to control. Format: functional. A digest of the protocol:
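LNCaP cells seeded at 1 × 10³ cells/well, exposed to compounds (1–10 µM range) for 24 h at 37 °C, 5% CO₂; lysed, supernatant run in Cell Death Detection ELISAplus (biotin anti-histone/peroxidase anti-DNA on streptavidin plate, ABTS substrate 20 min); absorbance 405 nm. DNA fragmentation given as fold increase, treated/untreated absorbance; mean SD of three independent experiments, t-test vs untreated.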

For test [13], the system named is PC-3. The test can be described thus: Antiproliferative activity against human PC3 cells after 120 hrs by MTT assay. The settings on record: PC-3, 120 h. The class given is functional, cell-based. In outline: as §1
Test [14] relates to LNCaP. The test can be described thus: Antiproliferative activity against human LNCAP cells after 120 hrs by MTT assay. Format: functional, cell-based. In outline: as §1
Test [15] concerns DU-145. The test can be described thus: Antiproliferative activity against human DU145 cells after 120 hrs by MTT assay. The class given is functional, cell-based. The note with it: DU-145, 120 h. A digest of the protocol: as §1
Test [16] deals with DU-145. Nature of the test: Antiproliferative activity against human DU145 cells at 10 uM after 48 hrs by SRB assay relative to control. The class given is functional. In outline:
as §2

The subject of test [17] is PC-3. Nature of the test: Growth inhibition of human PC3 cells at 10 uM after 48 hrs by SRB assay relative to control. Format: functional. The note with it: PC-3, 48 h, read-out: GI. In outline: as §2

Consider `COc1cc2nc(N3CCC[C@H](N)C3)nc(N)c2cc1OC`, for which the Ki in test [1] was 0.0282 µM; in test [5], 0.191 µM; in [11], 0.055 µM. The result (in the test on LNCaP [2]; in the test on DU-145 [3]; in the test with LNCaP [6]; in the test on LNCaP [7]; in the test with PC-3 [8]; in test [9]) was inactive. Moreover, in the test on LNCaP [10], the result was inactive. The inhibition result with LNCaP [4] is “inactive”.
With `COc1cc2nc(N3CCN(C(=O)C4COc5ccccc5O4)CC3)nc(N)c2cc1OC` (configuration not stated) [DOXAZOSIN], the “fold change (FC)” value in the test with LNCaP [12] worked out at 2.2. For the same compound, the outcome with LNCaP [2] was inactive. The IC50 with PC-3 [13] amounted to 12.1 µM; in the test on LNCaP [14], 10.5 µM; in the test on DU-145 [15], 30.6 µM.
Turning to `COc1cc2nc(N3CCC[C@@H](NC(=O)[C@@H]4COc5ccccc5O4)C3)nc(N)c2cc1OC`, the values for the Ki in test [1], in test [5] and in test [11] were more than 1 µM, more than 1 µM and 0.316 µM, respectively.
For `COc1cc2nc(N3CCC[C@@H](NC4=CC(=O)c5ccccc5C4=O)C3)nc(N)c2cc1OC`, the Activity with DU-145 [16] is on record as 54%. For the same compound, the Ki in test [1] is 0.0339 µM; in [5], 0.12 µM; in test [11], 0.0251 µM. In addition, the values for the IC50 with PC-3 [13], in the test on LNCaP [14] and with DU-145 [15] were 18.6 µM, 5.78 µM and 17.8 µM, respectively. In addition, the inhibition of growth at 10 µM with PC-3 [17] amounted to 45.5%. In addition, the outcome in test [9] was Active.
Consider `COc1cc2nc(N3CCC[C@@H](NC(=O)c4ccco4)C3)nc(N)c2cc1OC`, for which the Ki in [1] was 0.0372 µM; in [5], 0.11 µM; in test [11], 0.0427 µM. For the same compound, the outcome (in the test on DU-145 [3]; in the test on LNCaP [6]; in the test with PC-3 [8]; in test [9]) was inactive.
Turning to `COc1cc2nc(N3CCC[C@H](NC(=O)[C@@H]4COc5ccccc5O4)C3)nc(N)c2cc1OC`, the inhibitory constant (Ki) in test [1] is 0.0132 µM; in test [5], 0.0331 µM; in [11], 0.00741 µM. Also, the outcome (in the test on DU-145 [3]; in the test with LNCaP [6]; in the test on PC-3 [8]; in test [9]) was inactive.
On to `COc1cc2nc(N3CCC[C@@H](NC(=O)[C@H]4COc5ccccc5O4)C3)nc(N)c2cc1OC`, for which the results for the Ki in test [1], in test [5] and in [11] were 0.295 µM, more than 1 µM and 0.0468 µM, respectively.
For `COc1cc2nc(N3CCC[C@@H](N)C3)nc(N)c2cc1OC`, in that order: 0.102 µM, more than 1 µM and 0.178 µM.
As for `COc1cc2nc(N3CCC[C@H](NC(=O)[C@H]4COc5ccccc5O4)C3)nc(N)c2cc1OC`, the Ki in [1] was 0.049 µM; in test [5] it was 0.0182 µM; in [11], 0.0631 µM. Moreover, the result (in the test with DU-145 [3]; with LNCaP [6]; with PC-3 [8]; in [9]) was inactive.
Take `COc1cc2nc(N3CCC[C@H](NC(=O)c4ccco4)C3)nc(N)c2cc1OC`: the Ki is 0.000331 µM in test [1], 0.000631 µM in test [5] and 0.000282 µM in test [11]. The outcome (with DU-145 [3]; in the test with LNCaP [6]; in the test on PC-3 [8]; in test [9]) was inactive.
